Experimental data as given in ChEMBL document CHEMBL5532690, “Antitubercular activity of 2-mercaptobenzothiazole derivatives targeting Mycobacterium tuberculosis type II NADH dehydrogenase” (RSC Med Chem, 2024).
Converted amounts (≈) assume the structure as drawn.

Legend:
[1] = tested on: Mycobacterium tuberculosis variant bovis; experiment: Antitubercular activity against Mycobacterium bovis BCG measured after 10 days by liquid broth microdilution assay; assay type: functional; conditions: 240 h, time 10 day
How it was run: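 Broth microdilution in 7H9 with 0.2% glycerol, 0.05% Tween 80 and 10% ADS. Mid-log cultures (OD600 0.4–0.6) were diluted to OD600 0.005 (1.0 × 10^6 CFU ml−1) and added to two-fold serial compound dilutions. Plates were incubated at 37 °C for 10 days and read visually. MIC was the lowest concentration with no turbidity.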

[2] = tested on: Mycobacterium tuberculosis variant bovis; experiment: Antitubercular activity against Mycobacterium bovis BCG assessed as inhibition of intracellular ATP synthesis incubated for 24 hrs by BacTiter-Glo microbial cell viability assay; assay type: functional, organism-based
How it was run: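 Mid-log cultures were adjusted to OD600 0.05 and exposed to compounds at 37 °C for 24 h. BacTiter-Glo reagent was then added for 12 min and luminescence was read. H37Ra and BCG were grown in 7H9 with glycerol, Tween 80 and ADS. mc2 6230 was grown with tyloxapol plus methionine, leucine, arginine and pantothenate. Values are the mean of triplicates.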

| Compound | MIC90 [1] [µg/mL] | IC50 [2] [µg/mL] |
| --- | --- | --- |
| O=C(CSc1nc2ccc(Br)cc2s1)NC1CCCCC1 | 128 (≈ 332 µM) | 31.8 (≈ 82.4 µM) |
| O=C(CSc1nc2ccc(F)cc2s1)NC1CCCCC1 | 8 (≈ 24.7 µM) | 19.7 (≈ 60.6 µM) |
| O=C(CSc1nc2c(Br)cc(OC(F)(F)F)cc2s1)NC1CCCCC1 | 128 (≈ 273 µM) | 40.8 (≈ 86.9 µM) |
| O=C(CSc1nc2c(Br)cc(F)cc2s1)NC1CCCCC1 | 4 (≈ 9.92 µM) | 13.5 (≈ 33.5 µM) |
| Cc1cc(C)c2nc(SCC(=O)NC3CCCCC3)sc2c1 | 4 (≈ 12 µM) | 13.4 (≈ 40.2 µM) |
| O=C(CSc1nc2c(Br)cc(C(F)(F)F)cc2s1)NC1CCCCC1 | 64 (≈ 141 µM) | 39.8 (≈ 87.9 µM) |
| O=C(CSc1nc2ccccc2c(=O)[nH]1)NC1CCCCC1 | 1 (≈ 3.15 µM) | 4.99 (≈ 15.7 µM) |
| CC(C)/N=c1\cc2n(-c3ccc(Cl)cc3)c3ccccc3nc-2cc1Nc1ccc(Cl)cc1 [CLOFAZIMINE] | 0.25 (≈ 0.528 µM) | – |
| O=C(CSc1nc2ccc([N+](=O)[O-])cc2s1)NC1CCCCC1 | 32 (≈ 91.1 µM) | 34.4 (≈ 98 µM) |
| O=C(CSc1nc2ccc(Cl)cc2s1)NC1CCCCC1 | 64 (≈ 188 µM) | 32.9 (≈ 96.4 µM) |
| C=C(C)[C@H]1Cc2c(ccc3c2O[C@@H]2COc4cc(OC)c(OC)cc4[C@@H]2C3=O)O1 [ROTENONE] | > 64 | – |
| O=C(CSc1nc2ccccc2s1)NC1CCCCC1 | 64 (≈ 209 µM) | 33.2 (≈ 108 µM) |
| O=C(CSc1nc2ccc(OC(F)(F)F)cc2s1)NC1CCCCC1 | 128 (≈ 328 µM) | 30.4 (≈ 77.9 µM) |
| O=C(CSc1nc2c(ccc3ccccc32)s1)NC1CCCCC1 | 64 (≈ 180 µM) | 38 (≈ 106 µM) |
| NNC(=O)c1ccncc1 [ISONIAZID] | 0.06 (≈ 0.438 µM) | – |
| O=C(CSc1nc2ccc(C(F)(F)F)cc2s1)NC1CCCCC1 | 128 (≈ 342 µM) | 19.7 (≈ 52.6 µM) |
| Cc1ccc2nc(SCC(=O)NC3CCCCC3)sc2c1 | 16 (≈ 49.9 µM) | 14.4 (≈ 44.9 µM) |
| CO[C@H]1/C=C/O[C@@]2(C)Oc3c(C)c(O)c4c(O)c(c(/C=N/N5CCN(C)CC5)c(O)c4c3C2=O)NC(=O)/C(C)=C\C=C\[C@H](C)[C@H](O)[C@@H](C)[C@@H](O)[C@@H](C)[C@H](OC(C)=O)[C@@H]1C [RIFAMPIN] | 0.03 (≈ 0.0365 µM) | – |
| CC(C)c1ccc2nc(SCC(=O)NC3CCCCC3)sc2c1 | 4 (≈ 11.5 µM) | 9.89 (≈ 28.4 µM) |
